For assay [1], the target named is T1, Inhibitor of nuclear factor kappa-B kinase subunit beta (Homo sapiens) (UniProt O14920).
T1 sequence (whole entry): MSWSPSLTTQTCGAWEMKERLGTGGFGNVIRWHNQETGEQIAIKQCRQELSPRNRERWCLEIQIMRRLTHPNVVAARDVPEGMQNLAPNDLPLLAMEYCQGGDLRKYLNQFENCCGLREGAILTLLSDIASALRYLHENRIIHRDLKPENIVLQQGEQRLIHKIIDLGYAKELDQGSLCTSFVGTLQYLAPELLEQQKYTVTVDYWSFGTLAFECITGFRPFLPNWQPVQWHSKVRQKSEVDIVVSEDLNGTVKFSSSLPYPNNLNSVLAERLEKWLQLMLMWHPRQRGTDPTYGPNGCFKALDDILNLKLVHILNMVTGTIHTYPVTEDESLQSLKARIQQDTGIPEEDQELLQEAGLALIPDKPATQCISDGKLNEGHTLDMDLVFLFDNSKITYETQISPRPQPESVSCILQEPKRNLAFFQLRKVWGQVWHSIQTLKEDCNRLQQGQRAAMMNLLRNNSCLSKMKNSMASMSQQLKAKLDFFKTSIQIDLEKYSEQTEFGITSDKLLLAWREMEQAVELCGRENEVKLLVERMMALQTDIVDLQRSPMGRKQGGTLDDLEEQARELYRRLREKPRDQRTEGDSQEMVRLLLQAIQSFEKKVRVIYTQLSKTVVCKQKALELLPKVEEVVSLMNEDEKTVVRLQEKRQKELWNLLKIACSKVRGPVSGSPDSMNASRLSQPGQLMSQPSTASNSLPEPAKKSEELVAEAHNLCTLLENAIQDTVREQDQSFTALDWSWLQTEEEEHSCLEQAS
Nature of the assay: Inhibition of recombinant IKKbeta (unknown origin) using ulight-IkappaomegaBalpha as substrate at 20 uM after 1 hr by LANCE ultra TR-FRET assay relative to control. On the technique in general: TR-FRET usually uses a lanthanide donor and a delayed reading to cut background.

The nature of assay [2]: Cytotoxicity against human Jurkat T cells assessed as cell viability at 4 uM after 24 hrs by CellTiter-Glo assay relative to control. It is filed as functional. The note with it: read-out: Activity. The method in brief: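 Jurkat cells in 0.5% FBS RPMI were exposed to 4 µM compound or 0.1% DMSO for 24 h. Viability was read as ATP by CellTiter-Glo luminescence and expressed as percent of solvent control; below 60% counted as cell killing. Data: three experiments, triplicate.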

For the next assay, the system named is Jurkat. Nature of the assay: Induction of apoptosis in human Jurkat cells assessed as activation of DEVDase at 5 uM after 4 hrs by fluorometric assay relative to control. It is filed as functional. The procedure, abridged:
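Jurkat cells (20,000/well, 0.5% FBS RPMI) were treated 4 h with 5 µM compound and lysed 15 min in PIPES pH 7 buffer with NP-40, cytochalasin B and protease inhibitors. An equal volume of 2× caspase buffer containing 100 µM Ac-DEVD-AFC was added. AFC fluorescence (ex 390/em 510 nm) was read every 2 min for 1 h at 37 °C; the linear slope was taken as activity, expressed as fold over DMSO control. Data: 2 experiments, triplicate.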

Assay [3] has as its target T2, Inhibitor of nuclear factor kappa-B kinase subunit alpha (Homo sapiens) (UniProt O15111).
T2 sequence (whole entry): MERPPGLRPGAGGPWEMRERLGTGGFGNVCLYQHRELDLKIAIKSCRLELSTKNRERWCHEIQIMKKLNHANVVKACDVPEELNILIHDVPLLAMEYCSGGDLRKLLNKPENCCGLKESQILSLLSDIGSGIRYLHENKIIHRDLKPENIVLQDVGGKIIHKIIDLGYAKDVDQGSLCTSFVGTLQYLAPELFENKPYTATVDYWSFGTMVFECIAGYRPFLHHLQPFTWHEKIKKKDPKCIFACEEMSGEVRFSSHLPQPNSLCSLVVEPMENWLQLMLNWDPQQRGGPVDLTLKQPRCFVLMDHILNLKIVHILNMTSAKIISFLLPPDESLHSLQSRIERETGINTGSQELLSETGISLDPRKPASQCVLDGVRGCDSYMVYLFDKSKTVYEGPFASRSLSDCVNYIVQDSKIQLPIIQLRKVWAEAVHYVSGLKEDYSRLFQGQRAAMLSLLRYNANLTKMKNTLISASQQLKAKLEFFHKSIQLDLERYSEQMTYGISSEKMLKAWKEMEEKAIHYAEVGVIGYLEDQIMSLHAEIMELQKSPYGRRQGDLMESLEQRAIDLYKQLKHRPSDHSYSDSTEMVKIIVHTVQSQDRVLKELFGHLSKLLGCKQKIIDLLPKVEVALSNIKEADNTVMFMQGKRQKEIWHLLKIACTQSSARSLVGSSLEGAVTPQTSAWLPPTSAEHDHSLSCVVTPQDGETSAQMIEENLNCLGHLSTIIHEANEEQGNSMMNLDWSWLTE
Nature of the assay: Inhibition of recombinant IKKalpha (unknown origin) using ulight-IkappaomegaBalpha as substrate at 20 uM after 2 hrs by LANCE ultra TR-FRET assay relative to control. The procedure, abridged: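 Recombinant IKKα (4 nM), IKKβ (1 nM) or IKKε (2 nM) in 50 mM Hepes pH 7.4, 10 mM MgCl2, 1 mM EGTA, 2 mM DTT, 0.01% Tween-20. Substrate was 50 nM ULight-IκBα (IKKα/β) or ULight-rpS6 (IKKε); ATP was 1.25 µM (α/β) or 5 µM (ε). Compound was tested at 20 µM. Incubation was 1 h (IKKβ) or 2 h (IKKα/ε) at room temperature, stopped with 20 mM EDTA plus 2 nM Eu-anti-phospho antibody, then TR-FRET 665/615 nm. Results are percent inhibition versus solvent; 3–4 experiments, triplicate.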

As a reminder, the inhibition is the relative decrease from the control value, in per cent.

For the molecule `CC(=O)NCCCOc1cc(/C=C/C(=O)O)ccc1-c1cc(C23CC4CC(CC(C4)C2)C3)c(O)cc1C`, the inhibition in assay [1] came to 0%; in assay [3], 2.3%. Also, in assay [2], the viability at 4 µM is 28%. The “fold change (FC)” value in the assay with Jurkat is listed as 6.3.
Regarding `COc1nc(-c2ccc(C(=O)O)cc2)cnc1-c1ccc(O)c(C23CC4CC(CC(C4)C2)C3)c1`, the inhibition in assay [1] came out at 83.9%; in assay [3], 78.5%. Moreover, the viability at 4 µM in assay [2] amounted to 14.9%. For the same molecule, the “fold change (FC)” value in the assay with Jurkat is on record as 42.6.
Consider `COc1nc(/C=C/C(=O)O)cnc1-c1ccc(O)c(C23CC4CC(CC(C4)C2)C3)c1`, for which the inhibition in assay [1] stood at 8.2%; in assay [3], 17.9%. The viability at 4 µM in assay [2] came to 60.9%. For the same molecule, the “fold change (FC)” value in the assay with Jurkat came to 3.1.
Consider `COCCOCOc1cc(C)c(-c2ccc3cc(C(=O)O)ccc3c2Cl)cc1C12CC3CC(CC(C3)C1)C2`, for which the inhibition in assay [1] is 79.2%; in assay [3], 33.9%. In assay [2], the viability at 4 µM stood at 33.1%. In addition, the “fold change (FC)” value in the assay on Jurkat is listed as 12.4.
Consider `COc1nc(/C=C/C(=O)O)cnc1-c1cc(C23CC4CC(CC(C4)C2)C3)c(O)cc1C`, for which the inhibition in assay [1] worked out at 7.3%; in assay [3], 50.1%. Besides, in assay [2], the viability at 4 µM was found to be 70.9%. In the assay with Jurkat, the “fold change (FC)” value came to 2.6.
On to `COCCOCOc1ccc(-c2ncc(-c3ccc(C(=O)O)cc3)s2)cc1C12CC3CC(CC(C3)C1)C2`, for which the inhibition worked out at 89.3% in assay [1] and 82.9% in assay [3]. In addition, the viability at 4 µM in assay [2] is 74.5%. In addition, the “fold change (FC)” value in the assay with Jurkat stood at 9.8.
For the molecule `COCCOCOc1ccc(-c2ncc(/C=C/C(=O)O)nc2OC)cc1C12CC3CC(CC(C3)C1)C2`, the inhibition in assay [1] came to 1.6%; in assay [3] it was 4.2%. Further, the viability at 4 µM in assay [2] was 94.9%. The “fold change (FC)” value in the assay with Jurkat turned out to be 0.2.
`Cc1cc(O)c(C23CC4CC(CC(C4)C2)C3)cc1-c1ccc2cc(C(=O)O)ccc2c1Cl`: the inhibition in assay [1] is 96.4%; in assay [3], 87.3%. Further, in assay [2], the viability at 4 µM came to 7.7%. Also, the “fold change (FC)” value in the assay with Jurkat is recorded as 55.8.
On to `COCCOCOc1cc(C)c(-c2ccc(CC(=O)O)cc2Cl)cc1C12CC3CC(CC(C3)C1)C2`, for which the inhibition in assay [1] was determined as 39.8%; in assay [3], 42.3%. The viability at 4 µM in assay [2] is 86.8%. Further, in the assay with Jurkat, the “fold change (FC)” value was found to be 2.6.
Consider `COCCOCOc1ccc(-c2ncc(-c3ccc(C(=O)O)cc3)nc2OC)cc1C12CC3CC(CC(C3)C1)C2`, for which the inhibition came to 25.4% in assay [1] and 23.8% in assay [3]. In addition, the viability at 4 µM in assay [2] was found to be 91.4%. The “fold change (FC)” value in the assay with Jurkat is listed as 2.5.
In the case of `Cc1cc(O)c(C23CC4CC(CC(C4)C2)C3)cc1-c1ccc(CC(=O)O)cc1Cl`, the inhibition was found to be 4.9% in assay [1] and 26.9% in assay [3]. The viability at 4 µM in assay [2] was 45.8%. In the assay with Jurkat, the “fold change (FC)” value is given as 1.8.
For the molecule `Cc1cc(O)c(C23CC4CC(CC(C4)C2)C3)cc1-c1ncc(/C=C/C(=O)O)s1`, the inhibition in assay [1] was determined as 26.2%; in assay [3], 46.6%. The viability at 4 µM in assay [2] turned out to be 92.3%. Also, the “fold change (FC)” value with Jurkat was determined as 1.5.
Take `COCCOCOc1cc(C)c(-c2ccc(/C=C/C(=O)O)cc2Cl)cc1C12CC3CC(CC(C3)C1)C2`: the inhibition came to 4.3% in assay [1] and 13.5% in assay [3]. The viability at 4 µM in assay [2] was 83.7%. In addition, the “fold change (FC)” value in the assay with Jurkat amounted to 1.3.
The like results for `COCCOCOc1cc(C)c(-c2ncc(-c3ccc(C(=O)O)cc3)s2)cc1C12CC3CC(CC(C3)C1)C2` were, in that order, 87.7%, 73.3%, 59.5% and 4.9.
For the molecule `Cc1cc(O)c(C23CC4CC(CC(C4)C2)C3)cc1-c1ccc(/C=C/C(=O)O)cc1Cl`, the inhibition was 4.9% in assay [1] and 23.7% in assay [3]. The viability at 4 µM in assay [2] is 34.1%. The “fold change (FC)” value in the assay on Jurkat came to 0.8.
For `COCCOCOc1cc(C)c(-c2ncc(/C=C/C(=O)O)nc2OC)cc1C12CC3CC(CC(C3)C1)C2`, the inhibition in assay [1] came out at 3.8%; in assay [3], 45.7%. In addition, the viability at 4 µM in assay [2] was 96.5%. Besides, the “fold change (FC)” value in the assay with Jurkat was determined as 0.3.
As for `COCCOCOc1cc(C)c(-c2ncc(/C=C/C(=O)O)s2)cc1C12CC3CC(CC(C3)C1)C2`, the inhibition is 12.2% in assay [1] and 29.2% in assay [3]. Also, the viability at 4 µM in assay [2] amounted to 96.1%. The “fold change (FC)” value with Jurkat is listed as 1.6.
With `COCCOCOc1ccc(-c2ncc(/C=C/C(=O)O)s2)cc1C12CC3CC(CC(C3)C1)C2`, the inhibition in assay [1] was determined as 1.9%; in assay [3], 4.5%. Further, the viability at 4 µM in assay [2] turned out to be 103%. The “fold change (FC)” value in the assay on Jurkat is 0.6.
Take `Cc1cc(O)c(C23CC4CC(CC(C4)C2)C3)cc1-c1ncc(-c2ccc(C(=O)O)cc2)s1`: the inhibition in assay [1] was 95%; in assay [3], 87.9%. Also, the viability at 4 µM in assay [2] amounted to 39%. Also, the “fold change (FC)” value with Jurkat is listed as 12.1.
For the molecule `O=C(O)/C=C/c1cnc(-c2ccc(O)c(C34CC5CC(CC(C5)C3)C4)c2)s1`, the inhibition in assay [1] was determined as 5%; in assay [3] it was 32.8%. Further, the viability at 4 µM in assay [2] is 92.9%. Further, in the assay with Jurkat, the “fold change (FC)” value is 0.6.
For `O=C(O)c1ccc(-c2cnc(-c3ccc(O)c(C45CC6CC(CC(C6)C4)C5)c3)s2)cc1`, the results for the inhibition in assay [1] and in assay [3] were 94.1% and 85.3%, respectively. Also, the viability at 4 µM in assay [2] turned out to be 6%. Besides, the “fold change (FC)” value in the assay on Jurkat came to 81.4.

The values are drawn from ChEMBL document CHEMBL3112476, “Inhibition of IκB kinase-β and IκB kinase-α by heterocyclic adamantyl arotinoids” (Bioorg Med Chem, 2014).
